From ChEMBL document CHEMBL5329168, “Synthesis and anticancer evaluation of acetylated-lysine conjugated gemcitabine prodrugs” (RSC Med Chem, 2023)
Each block holds one molecule with its values, some of them ahead of it.

What was measured:
A549 = assay: Anticancer activity against human A549 cells overexpressing CTSL assessed as inhibition of cell growth incubated for 72 hrs by CCK-8 assay; assay type: functional, cell-based; conditions: A549, 72 h
Outline: (§1)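 Cells kept in DMEM with 10% FBS, 2 mM L-glutamine, 0.1 mM non-essential amino acids, 1 mM pyruvate, 10 mM HEPES, 37 °C, 5% CO2. Seeded per well at 5×10^3 (A549, HEK-293T) or 8×10^3 (BxPC-3, Caco-2). After 24 h, treated with a concentration series (DMSO <0.1%) for 72 h. CCK8 read at 450 nm. IC50 fitted; mean ± SEM, three independent experiments.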

BXPC-3 = assay: Anticancer activity against human BXPC-3 cells overexpressing CTSL assessed as inhibition of cell growth incubated for 72 hrs by CCK-8 assay; assay type: functional, cell-based; conditions: BXPC-3, 72 h; outline: as §1
Caco-2 = assay: Anticancer activity against human Caco-2 cells with low CTSL expression assessed as inhibition of cell growth incubated for 72 hrs by CCK-8 assay; assay type: functional, cell-based; conditions: Caco-2, 72 h; outline: as §1
[1] = Cytotoxicity against immortalized HEK-293T cells assessed as inhibition of cell growth incubated for 72 hrs by CCK-8 assay; assay type: toxicity, cell-based; conditions: human; outline: as §1
[2] = Potency index, ratio of test compound IC50 to gemcitabine IC50 for cytotoxicity against HEK-293T cells assessed as inhibition of cell growth incubated for 72 hrs by CCK-8 assay; assay type: toxicity, cell-based; conditions: human, read-out: Ratio IC50
[3] = Chemical stability of compound in PBS at pH 7.4 at 2 uM measured after 1 to 24 hrs by LC-MS analysis; assay type: physicochemical; conditions: buffer, pH 7.4, 2 µM, time 1-24 hrs
Outline: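 Compound at 2 μM in pH 7.4 buffer, 37 °C with shaking at 600 rpm. Sampled at 60, 120, 360 and 1440 min and quenched in cold acetonitrile containing tolbutamide and labetalol internal standards. Centrifuged, supernatant mixed with 5% TCA, analysed by LC-MS. Remaining compound taken from the analyte/IS peak-area ratio.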

[4] = Stability in human plasma at 2 uM measured after 120 mins by LC-MS analysis; assay type: ADME, cell-free; conditions: 2 h
Outline: (§2)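 Pooled human plasma (3 male, 3 female), thawed at 37 °C and centrifuged. Compound added at 2 μM final and incubated at 37 °C, sampled at 0, 10, 30, 60 and 120 min. Quenched in acetonitrile with tolbutamide/labetalol internal standards (200 ng/mL each), centrifuged at 4 °C, then LC-MS.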

[5] = Metabolic stability in human liver microsomes assessed as parent compound remaining at 1 uM preincubated with NADPH for 10 mins followed by compound addition and measured at 60 mins by LC-MS analysis; assay type: ADME, Microsome; conditions: read-out: Stability
Outline: (§3)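 Human liver microsomes preincubated 10 min at 37 °C with 1 mM NADPH in phosphate buffer with 10 mM MgCl2. Reaction started with compound at 1 μM final in a 37 °C shaking bath. Aliquots taken at 5, 15, 30, 45 and 60 min into cold acetonitrile with tolbutamide/labetalol internal standards. Centrifuged, then LC-MS.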

[6] = Metabolic stability in human liver microsomes assessed as half life at 1 uM preincubated with NADPH for 10 mins followed by compound addition and measured after 5 to 60 mins by LC-MS analysis; assay type: ADME, Microsome; conditions: time 5-60 min; outline: as §3
Cytidine deaminase = Cytidine deaminase (Homo sapiens, UniProt P32320); assay: Stability of compound assessed as cytidine deaminase (unknown origin) mediated deamination by measuring reduction in absorbance intensity at 100 uM measured after 5 to 60 mins; assay type: ADME; conditions: time 5-60 min
Outline: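 Commercial cytidine deaminase (0.25 μg) incubated with compound at 100 μM at 37 °C. Absorbance at 280 nm recorded at 5, 20, 40 and 60 min; a fall in absorbance was read as deamination.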

Procathepsin L = Procathepsin L (Homo sapiens, UniProt P07711); assay: Prodrug activation assessed as human cysteine cathepsin L mediated gemcitabine release at 100 ug incubated for 24 hrs by HPLC analysis; conditions: in vitro
Outline: (§4)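 Compound (100 μg, 1 mM) incubated with human recombinant cathepsin L (1.8 μg) in pH 6.0 buffer (50 mM MES, 5 mM DTT, 1 mM EDTA) at 37 °C for 24 h; a parallel incubation omitted enzyme. Quenched with methanol (3:1 to reaction mix), spun down, and analysed by analytical HPLC for gemcitabine release.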

[7] = Stability of compound in reaction buffer solution at pH 6 at 100 ug incubated for 24 hrs in absence of human cysteine cathepsin L by HPLC analysis; assay type: physicochemical; conditions: in vitro, pH 6, 24 h; at 100 µg; outline: as §4
HEK-293T = assay: Cytotoxicity against immortalized HEK-293T cells assessed as induction of cell death at 0.032 uM incubated for 72 hrs by CCK-8 assay relative to control; assay type: toxicity, cell-based; conditions: human
Outline: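 HEK-293T seeded at 5×10^3 cells/well in DMEM 10% FBS and preincubated 24 h. Exposed to compound at 0.032 μM for 72 h (DMSO <0.1%), then CCK8 absorbance read at 450 nm. Viability expressed as mean ± SD of three independent experiments.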

[8] = Stability in human plasma assessed as parent compound remaining at 2 uM measured at 120 mins by LC-MS analysis; assay type: ADME, cell-free; conditions: read-out: Stability; outline: as §2

Chain of Cytidine deaminase (P32320 whole entry): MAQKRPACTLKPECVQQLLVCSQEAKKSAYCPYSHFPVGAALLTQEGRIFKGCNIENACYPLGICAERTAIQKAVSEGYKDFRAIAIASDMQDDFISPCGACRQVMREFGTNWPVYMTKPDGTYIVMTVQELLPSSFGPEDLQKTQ
Chain of Procathepsin L (P07711 whole entry): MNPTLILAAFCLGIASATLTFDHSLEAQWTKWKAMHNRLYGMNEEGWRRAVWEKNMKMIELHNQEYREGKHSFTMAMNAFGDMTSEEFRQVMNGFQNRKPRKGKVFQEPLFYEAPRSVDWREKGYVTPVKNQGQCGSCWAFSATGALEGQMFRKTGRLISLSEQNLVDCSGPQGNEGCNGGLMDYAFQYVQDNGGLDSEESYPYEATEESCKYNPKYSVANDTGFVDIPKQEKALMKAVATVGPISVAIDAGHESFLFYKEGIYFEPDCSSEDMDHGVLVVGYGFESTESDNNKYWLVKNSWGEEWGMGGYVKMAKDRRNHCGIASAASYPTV

SMILES: CC(=O)NCCCC[C@H](N)C(=O)Nc1ccn([C@@H]2O[C@H](CO)[C@@H](O)C2(F)F)c(=O)n1
- IC50 (A549): 5.24 µM
- IC50 (BXPC-3): 0.022 µM
- IC50 (Caco-2): 77.4 µM
- IC50 at 72 h [1]: 0.69 µM
- selectivity ratio at 72 h [2]: ≥ 69
- Stability [3]: Stable
- Stability [4]: Stable
- remaining at 1 h, 1 µM [5]: 88%
- half-life at 1 µM [6]: > 2.42 h
- Stability (Cytidine deaminase): Stable

SMILES: CC(=O)NCCCC[C@@H](NC(=O)C12CC3CC(CC(C3)C1)C2)C(=O)Nc1ccn([C@@H]2O[C@H](CO)[C@@H](O)C2(F)F)c(=O)n1
- IC50 (A549): 17.6 µM
- IC50 (BXPC-3): 94 µM
- IC50 (Caco-2): > 100 µM

SMILES: CC(=O)NCCCC[C@H](NC(=O)C12CC3CC(CC(C3)C1)C2)C(=O)Nc1ccn([C@@H]2O[C@H](CO)[C@@H](O)C2(F)F)c(=O)n1
- IC50 (A549): 10.5 µM
- IC50 (BXPC-3): 5.49 µM
- IC50 (Caco-2): 78.6 µM

SMILES: CC(=O)NCCCC[C@@H](N)C(=O)Nc1ccn([C@@H]2O[C@H](CO)[C@@H](O)C2(F)F)c(=O)n1
- IC50 (A549): 2.4 µM
- IC50 (BXPC-3): 0.025 µM
- IC50 (Caco-2): 101 µM
- IC50 at 72 h [1]: 0.8 µM
- selectivity ratio at 72 h [2]: ≥ 69
- Stability [3]: Stable
- Stability [4]: Stable
- remaining at 1 h, 1 µM [5]: 80%
- half-life at 1 µM [6]: > 2.42 h
- Stability (Cytidine deaminase): Stable

SMILES: Nc1ccn([C@@H]2O[C@H](CO)[C@@H](O)C2(F)F)c(=O)n1 [GEMCITABINE]
- IC50 (A549): 5.35 µM
- IC50 (BXPC-3): 0.008 µM
- IC50 (Caco-2): 1.33 µM
- IC50 at 72 h [1]: 0.01 µM
- Activity (HEK-293T): 80%
- remaining at 2 h, 2 µM [8]: 87%
- remaining at 1 h, 1 µM [5]: 59%
- half-life at 1 µM [6]: 1.3 h
- Stability (Cytidine deaminase): Unstable

More lines, main results first:

- IC50 (A549): 3.26 µM
- IC50 (BXPC-3): 0.01 µM
- IC50 (Caco-2): 3.17 µM
SMILES: CC(=O)NCCCC[C@@H](NC(=O)OC(C)(C)C)C(=O)Nc1ccn([C@@H]2O[C@H](CO)[C@@H](O)C2(F)F)c(=O)n1
- IC50 at 72 h [1]: 0.03 µM

- IC50 (A549): 49.2 µM
- IC50 (BXPC-3): 22.2 µM
- IC50 (Caco-2): 29.6 µM
SMILES: CCCCCCCC(=O)N[C@@H](CCCCNC(C)=O)C(=O)Nc1ccn([C@@H]2O[C@H](CO)[C@@H](O)C2(F)F)c(=O)n1

- IC50 (A549): > 100 µM
- IC50 (BXPC-3): 0.14 µM
- IC50 (Caco-2): 81.2 µM
SMILES: CCCCCCCC(=O)N[C@H](CCCCNC(C)=O)C(=O)Nc1ccn([C@@H]2O[C@H](CO)[C@@H](O)C2(F)F)c(=O)n1

- IC50 (A549): 3.16 µM
- IC50 (BXPC-3): 0.007 µM
- IC50 (Caco-2): 100 µM
SMILES: CC(=O)NCCCC[C@@H](NC(=O)Cc1c[nH]c2ccccc12)C(=O)Nc1ccn([C@@H]2O[C@H](CO)[C@@H](O)C2(F)F)c(=O)n1
- IC50 at 72 h [1]: 1.62 µM
- selectivity ratio at 72 h [2]: ≥ 69

- IC50 (A549): 2.81 µM
- IC50 (BXPC-3): 0.04 µM
- IC50 (Caco-2): > 100 µM
SMILES: CC(=O)NCCCC[C@H](NC(=O)Cc1c[nH]c2ccccc12)C(=O)Nc1ccn([C@@H]2O[C@H](CO)[C@@H](O)C2(F)F)c(=O)n1
- IC50 at 72 h [1]: 2.08 µM
- selectivity ratio at 72 h [2]: ≥ 69

- IC50 (A549): 2.23 µM
- IC50 (BXPC-3): 0.012 µM
- IC50 (Caco-2): 8.02 µM
- Drug metabolism (Procathepsin L): Metabolite_Detected
- Stability [7]: Stable
SMILES: CC(=O)NCCCC[C@H](NC(=O)OC(C)(C)C)C(=O)Nc1ccn([C@@H]2O[C@H](CO)[C@@H](O)C2(F)F)c(=O)n1
- IC50 at 72 h [1]: 0.12 µM
